In ChEMBL document CHEMBL4043172, “Constructing novel dihydrofuran and dihydroisoxazole analogues of isocombretastatin-4 as tubulin polymerization inhibitors through [3+2] reactions” (Bioorg Med Chem, 2017):
The source made the active and inactive calls. No cut-off for these calls is given here.

Columns and labels:
PC-3 [1] = test: Cytotoxicity against human PC3 cells assessed as reduction in cell viability incubated for 48 hrs by SRB assay; format: functional, cell-based; settings: PC-3, 48 h
Method in brief: (§1)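 SRB colorimetric antiproliferative assay. Cells were grown in RPMI-1640 with 10% heat-inactivated FBS and penicillin/streptomycin at 37 °C and 5% CO2, and compound-exposed for 48 h. IC50 is the concentration causing 50% inhibition of cell viability, given as mean ± SD of three determinations.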

HeLa = test: Cytotoxicity against human HeLa cells assessed as reduction in cell viability incubated for 48 hrs by SRB assay; format: functional, cell-based; method in brief: as §1
Sus scrofa = species on record: Sus scrofa; test: Inhibition of porcine brain tubulin polymerization at 3 uM incubated for 80 mins by fluorescence based spectrophotometry
Method in brief: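 Fluorescence-based kit assay. Tubulin (10 mg/mL) in buffer 1 with tubulin glycerol buffer and GTP (100 mM stock) was incubated with compound at 3 µM, with DMSO as vehicle control, at 37 °C for 80 min. Polymerization was followed as the fluorescence increase, read every minute at 360 nm excitation and 460 nm emission.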

PC-3 [2] = test: Cell cycle arrest in human PC3 cells assessed as accumulation at G0/G1 phase at 0.05 uM incubated for 24 hrs by propidium iodide staining based FACS assay (reference value: 62.5%); format: functional
Method in brief: (§2)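 PC-3 cells in RPMI-1640 with 10% FBS at 37 °C and 5% CO2. Cells were plated at 1.0×10^5 cells/mL and pre-incubated 24 h, then treated. They were collected by centrifugation, fixed in 70% ethanol overnight at 4 °C, resuspended in PBS with RNase A and propidium iodide, and analysed by flow cytometry for phase distribution against untreated control.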

PC-3 [3] = test: Cell cycle arrest in human PC3 cells assessed as accumulation at S phase at 0.05 uM incubated for 24 hrs by propidium iodide staining based FACS assay (reference value: 23.5%); format: functional; method in brief: as §2
PC-3 [4] = test: Cell cycle arrest in human PC3 cells assessed as accumulation at G2/M phase at 0.05 uM incubated for 24 hrs by propidium iodide staining based FACS assay (reference value: 14%); format: functional; method in brief: as §2

| Compound | IC50 (PC-3 [1]) [µM] | IC50 (HeLa) [µM] | inhibition (Sus scrofa) | Activity (PC-3 [2]) [%] | Activity (PC-3 [3]) [%] | Activity (PC-3 [4]) [%] |
| --- | --- | --- | --- | --- | --- | --- |
| CCCCC1(c2cc(OC)c(OC)c(OC)c2)CC(C#N)=C(c2ccc(Cl)cc2)O1 (stereo unspecified) | > 10 | > 10 | – | – | – | – |
| COc1ccc(C2(c3cc(OC)c(OC)c(OC)c3)CC(c3ccc(O)c(O)c3)=NO2)cc1O (stereo unspecified) | 9.56 | > 10 | – | – | – | – |
| COc1ccc(C2=C(C#N)CC(c3ccc(OC)c(O)c3)(c3cc(OC)c(OC)c(OC)c3)O2)cc1 (stereo unspecified) | > 10 | > 10 | – | – | – | – |
| COc1ccc(C2(c3cc(OC)c(OC)c(OC)c3)CC(c3ccc([N+](=O)[O-])cc3)=NO2)cc1O (stereo unspecified) | > 10 | > 10 | – | – | – | – |
| COc1ccc(/C=C\c2cc(OC)c(OC)c(OC)c2)cc1O [COMBRETASTATIN A4] | 0.007 | 0.53 | Active | 6.8 | 21.3 | 71.9 |
| COc1ccc([C@@]2(c3cc(OC)c(OC)c(OC)c3)CC(C#N)=C(c3ccccc3)O2)cc1O | 9.47 | > 10 | – | – | – | – |
| COc1ccc(C2(c3cc(OC)c(OC)c(OC)c3)CC(c3ccc(C)cc3)=NO2)cc1O (stereo unspecified) | 0.85 | 4.45 | – | – | – | – |
| COc1ccc(C2(c3cc(OC)c(OC)c(OC)c3)CC(C#N)=C(c3ccc(C)cc3)O2)cc1O (stereo unspecified) | 6.99 | > 10 | – | – | – | – |
| COc1ccc([C@@]2(c3cc(OC)c(OC)c(OC)c3)CC3=C(CCCC3=O)O2)cc1O | 17 | > 10 | – | – | – | – |
| COc1ccc(C2(c3cc(OC)c(OC)c(OC)c3)CC(C(=O)C(F)(F)F)=C(C)O2)cc1O (stereo unspecified) | 9.45 | > 10 | – | – | – | – |
| COc1ccc(C2(c3cc(OC)c(OC)c(OC)c3)CC(C#N)=C(c3ccc(F)cc3)O2)cc1O (stereo unspecified) | 0.81 | 7.21 | – | – | – | – |
| COc1ccc(C2(c3cc(OC)c(OC)c(OC)c3)CC(C#N)=C(C(C)(C)C)O2)cc1O (stereo unspecified) | > 10 | > 10 | – | – | – | – |
| COc1ccc(C2(c3cc(OC)c(OC)c(OC)c3)CC(c3ccc(O)c(OC)c3)=NO2)cc1O (stereo unspecified) | > 10 | > 10 | – | – | – | – |
| CCCCC1(c2cc(OC)c(OC)c(OC)c2)CC(c2ccc(Cl)cc2)=NO1 (stereo unspecified) | > 10 | > 10 | – | – | – | – |
| COc1ccc(C2(c3cc(OC)c(OC)c(OC)c3)CC(C#N)=C(c3ccc(Cl)cc3)O2)cc1O (stereo unspecified) | 0.86 | > 10 | – | – | – | – |
| CCCCC1(c2cc(OC)c(OC)c(OC)c2)CC(c2ccc(Cl)cc2OC)=NO1 (stereo unspecified) | > 10 | > 10 | – | – | – | – |
| COc1ccc(C2(c3cc(OC)c(OC)c(OC)c3)CC(c3ccccc3[N+](=O)[O-])=NO2)cc1O (stereo unspecified) | 8.21 | > 10 | – | – | – | – |
| COc1ccc(C2(c3cc(OC)c(OC)c(OC)c3)CC(c3ccccc3)=NO2)cc1O (stereo unspecified) | > 10 | > 10 | – | – | – | – |
| COc1ccc(C2(c3cc(OC)c(OC)c(OC)c3)CC(C#N)=C(c3ccc(Br)cc3)O2)cc1O (stereo unspecified) | > 10 | > 10 | – | – | – | – |
| COc1ccc(C2(c3cc(OC)c(OC)c(OC)c3)CC(c3cc(OC)c(OC)c(OC)c3Cl)=NO2)cc1O (stereo unspecified) | 8.63 | > 10 | – | – | – | – |
| COc1ccc(C2(c3cc(OC)c(OC)c(OC)c3)CC(C(=O)c3ccccc3)=C(c3ccccc3)O2)cc1O (stereo unspecified) | 0.78 | 2.32 | – | – | – | – |
